Test results as given in ChEMBL document CHEMBL1155459, “On-bead screening of a combinatorial fumaric acid derived peptide library yields antiplasmodial cysteine protease inhibitors with unusual peptide sequences” (J Med Chem, 2009).
Peptide text beside a SMILES is read from it.

Legend:
[1] = molecular target: Rhodesain (Trypanosoma brucei rhodesiense) (UniProt Q95PM0); experiment: Inhibition of Trypanosoma brucei rhodesiense rhodesain after 12 hrs by fluorescence spectroscopy-based on-bead assay; set-up: concentration or dose not given beside the values; conditions: concentration not given here
Method in brief: (§1)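 Library members on resin (PEGA, theoretical loading 0.40 mmol/g; added as DMSO suspension, 0.64 mM final inhibitor) preincubated with enzyme 12 h, then Cbz-Phe-Arg-AMC 40 μM added; AMC release followed by fluorescence (ex 380/em 460 nm). Kinetics compared with inhibitor-free amino-PEGA resin.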

[2] = Inhibition of Plasmodium falciparum falcipain-2 after 12 hrs by fluorescence spectroscopy-based on-bead assay; set-up: concentration or dose not given beside the values; conditions: concentration not given here; method in brief: as §1

Chain of Rhodesain (Trypanosoma brucei rhodesiense) (Q95PM0 1-450): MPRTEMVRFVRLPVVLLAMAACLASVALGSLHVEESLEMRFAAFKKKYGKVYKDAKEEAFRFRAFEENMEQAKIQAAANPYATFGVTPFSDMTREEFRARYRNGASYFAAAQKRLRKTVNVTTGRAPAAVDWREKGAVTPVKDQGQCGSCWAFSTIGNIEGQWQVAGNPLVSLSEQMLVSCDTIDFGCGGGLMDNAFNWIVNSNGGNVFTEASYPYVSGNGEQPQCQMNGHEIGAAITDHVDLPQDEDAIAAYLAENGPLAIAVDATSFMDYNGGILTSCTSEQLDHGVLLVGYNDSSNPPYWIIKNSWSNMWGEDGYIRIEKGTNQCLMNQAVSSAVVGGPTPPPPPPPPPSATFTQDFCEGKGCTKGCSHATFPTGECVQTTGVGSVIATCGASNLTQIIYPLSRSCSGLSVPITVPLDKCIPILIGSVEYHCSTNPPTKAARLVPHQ

Row | Structure (SMILES) | inhibition [1] [%] | inhibition [2] [%]
1 | CC(C)[C@H](NC(=O)[C@H](C)NC(=O)[C@H](Cc1ccccc1)NC(=O)[C@H](C)NC(=O)/C=C/C(=O)N[C@@H](C)C(=O)NCC(=O)N[C@@H](Cc1ccccc1)C(=O)O)C(N)=O (HELM PEPTIDE1{[C[C@H](NC(=O)/C=C/C(=O)[*:2])C(=O)NCC(=O)N[C@@H](Cc1ccccc1)C(=O)O].A.F.A.V.[am]}$$$$V2.0) | 18 | 51
2 | CC(C)C[C@H](NC(=O)[C@H](Cc1ccccc1)NC(=O)[C@H](C)NC(=O)/C=C/C(=O)N[C@@H](C)C(=O)NCC(=O)N[C@@H](Cc1ccccc1)C(=O)O)C(=O)N[C@H](C(N)=O)C(C)C (HELM PEPTIDE1{[C[C@H](NC(=O)/C=C/C(=O)[*:2])C(=O)NCC(=O)N[C@@H](Cc1ccccc1)C(=O)O].A.F.L.V.[am]}$$$$V2.0) | 66 | 57
3 | CC(C)[C@H](NC(=O)[C@@H](NC(=O)[C@H](Cc1ccccc1)NC(=O)[C@H](C)NC(=O)/C=C/C(=O)N[C@@H](C)C(=O)NCC(=O)N[C@@H](Cc1ccccc1)C(=O)O)C(C)C)C(N)=O (HELM PEPTIDE1{[C[C@H](NC(=O)/C=C/C(=O)[*:2])C(=O)NCC(=O)N[C@@H](Cc1ccccc1)C(=O)O].A.F.V.V.[am]}$$$$V2.0) | 55 | 35
4 | CC[C@H](C)[C@H](NC(=O)[C@H](C)NC(=O)/C=C/C(=O)N[C@@H](C)C(=O)NCC(=O)N[C@@H](Cc1ccccc1)C(=O)O)C(=O)N[C@@H](C)C(=O)N[C@H](C(N)=O)C(C)C (HELM PEPTIDE1{[C[C@H](NC(=O)/C=C/C(=O)[*:2])C(=O)NCC(=O)N[C@@H](Cc1ccccc1)C(=O)O].A.I.A.V.[am]}$$$$V2.0) | 9 | 37
5 | CC[C@H](C)[C@H](NC(=O)[C@H](C)NC(=O)/C=C/C(=O)N[C@@H](C)C(=O)NCC(=O)N[C@@H](Cc1ccccc1)C(=O)O)C(=O)N[C@@H](CC(C)C)C(=O)N[C@H](C(N)=O)C(C)C (HELM PEPTIDE1{[C[C@H](NC(=O)/C=C/C(=O)[*:2])C(=O)NCC(=O)N[C@@H](Cc1ccccc1)C(=O)O].A.I.L.V.[am]}$$$$V2.0) | 49 | 54
6 | CC[C@H](C)[C@H](NC(=O)[C@H](C)NC(=O)/C=C/C(=O)N[C@@H](C)C(=O)NCC(=O)N[C@@H](Cc1ccccc1)C(=O)O)C(=O)N[C@H](C(=O)N[C@H](C(N)=O)C(C)C)C(C)C (HELM PEPTIDE1{[C[C@H](NC(=O)/C=C/C(=O)[*:2])C(=O)NCC(=O)N[C@@H](Cc1ccccc1)C(=O)O].A.I.V.V.[am]}$$$$V2.0) | 34 | 30
7 | CC(C)C[C@H](NC(=O)[C@H](C)NC(=O)/C=C/C(=O)N[C@@H](C)C(=O)NCC(=O)N[C@@H](Cc1ccccc1)C(=O)O)C(=O)N[C@@H](C)C(=O)N[C@H](C(N)=O)C(C)C (HELM PEPTIDE1{[C[C@H](NC(=O)/C=C/C(=O)[*:2])C(=O)NCC(=O)N[C@@H](Cc1ccccc1)C(=O)O].A.L.A.V.[am]}$$$$V2.0) | 31 | 62
8 | CC(C)C[C@H](NC(=O)[C@H](C)NC(=O)/C=C/C(=O)N[C@@H](C)C(=O)NCC(=O)N[C@@H](Cc1ccccc1)C(=O)O)C(=O)N[C@H](C(=O)N[C@H](C(N)=O)C(C)C)C(C)C (HELM PEPTIDE1{[C[C@H](NC(=O)/C=C/C(=O)[*:2])C(=O)NCC(=O)N[C@@H](Cc1ccccc1)C(=O)O].A.L.V.V.[am]}$$$$V2.0) | 59 | 40
9 | CC(C)[C@H](NC(=O)[C@H](C)NC(=O)[C@@H](NC(=O)[C@H](C)NC(=O)/C=C/C(=O)N[C@@H](C)C(=O)NCC(=O)N[C@@H](Cc1ccccc1)C(=O)O)C1CCCCC1)C(N)=O (HELM PEPTIDE1{[C[C@H](NC(=O)/C=C/C(=O)[*:2])C(=O)NCC(=O)N[C@@H](Cc1ccccc1)C(=O)O].A.[O=C([C@@H](N[*:1])C1CCCCC1)[*:2]].A.V.[am]}$$$$V2.0) | 26 | 38
10 | CC(C)C[C@H](NC(=O)[C@@H](NC(=O)[C@H](C)NC(=O)/C=C/C(=O)N[C@@H](C)C(=O)NCC(=O)N[C@@H](Cc1ccccc1)C(=O)O)C1CCCCC1)C(=O)N[C@H](C(N)=O)C(C)C (HELM PEPTIDE1{[C[C@H](NC(=O)/C=C/C(=O)[*:2])C(=O)NCC(=O)N[C@@H](Cc1ccccc1)C(=O)O].A.[O=C([C@@H](N[*:1])C1CCCCC1)[*:2]].L.V.[am]}$$$$V2.0) | 59 | 43
11 | CC(C)[C@H](NC(=O)[C@@H](NC(=O)[C@@H](NC(=O)[C@H](C)NC(=O)/C=C/C(=O)N[C@@H](C)C(=O)NCC(=O)N[C@@H](Cc1ccccc1)C(=O)O)C1CCCCC1)C(C)C)C(N)=O (HELM PEPTIDE1{[C[C@H](NC(=O)/C=C/C(=O)[*:2])C(=O)NCC(=O)N[C@@H](Cc1ccccc1)C(=O)O].A.[O=C([C@@H](N[*:1])C1CCCCC1)[*:2]].V.V.[am]}$$$$V2.0) | 34 | 57
12 | CC(C)[C@H](NC(=O)[C@H](C)NC(=O)[C@@H](NC(=O)[C@H](C)NC(=O)/C=C/C(=O)N[C@@H](C)C(=O)NCC(=O)N[C@@H](Cc1ccccc1)C(=O)O)c1ccccc1)C(N)=O (HELM PEPTIDE1{[C[C@H](NC(=O)/C=C/C(=O)[*:2])C(=O)NCC(=O)N[C@@H](Cc1ccccc1)C(=O)O].A.[Phg].A.V.[am]}$$$$V2.0) | 25 | 57
13 | CC(C)C[C@H](NC(=O)[C@@H](NC(=O)[C@H](C)NC(=O)/C=C/C(=O)N[C@@H](C)C(=O)NCC(=O)N[C@@H](Cc1ccccc1)C(=O)O)c1ccccc1)C(=O)N[C@H](C(N)=O)C(C)C (HELM PEPTIDE1{[C[C@H](NC(=O)/C=C/C(=O)[*:2])C(=O)NCC(=O)N[C@@H](Cc1ccccc1)C(=O)O].A.[Phg].L.V.[am]}$$$$V2.0) | 72 | 55
14 | CC(C)[C@H](NC(=O)[C@@H](NC(=O)[C@@H](NC(=O)[C@H](C)NC(=O)/C=C/C(=O)N[C@@H](C)C(=O)NCC(=O)N[C@@H](Cc1ccccc1)C(=O)O)c1ccccc1)C(C)C)C(N)=O (HELM PEPTIDE1{[C[C@H](NC(=O)/C=C/C(=O)[*:2])C(=O)NCC(=O)N[C@@H](Cc1ccccc1)C(=O)O].A.[Phg].V.V.[am]}$$$$V2.0) | 50 | 38
15 | CC(C)[C@H](NC(=O)[C@H](C)NC(=O)[C@H](Cc1ccccc1)NC(=O)[C@H](Cc1ccccc1)NC(=O)/C=C/C(=O)N[C@@H](C)C(=O)NCC(=O)N[C@@H](Cc1ccccc1)C(=O)O)C(N)=O (HELM PEPTIDE1{[C[C@H](NC(=O)/C=C/C(=O)[*:2])C(=O)NCC(=O)N[C@@H](Cc1ccccc1)C(=O)O].F.F.A.V.[am]}$$$$V2.0) | 37 | 30
16 | CC(C)C[C@H](NC(=O)[C@H](Cc1ccccc1)NC(=O)[C@H](Cc1ccccc1)NC(=O)/C=C/C(=O)N[C@@H](C)C(=O)NCC(=O)N[C@@H](Cc1ccccc1)C(=O)O)C(=O)N[C@H](C(N)=O)C(C)C (HELM PEPTIDE1{[C[C@H](NC(=O)/C=C/C(=O)[*:2])C(=O)NCC(=O)N[C@@H](Cc1ccccc1)C(=O)O].F.F.L.V.[am]}$$$$V2.0) | 54 | 47
17 | CC(C)[C@H](NC(=O)[C@@H](NC(=O)[C@H](Cc1ccccc1)NC(=O)[C@H](Cc1ccccc1)NC(=O)/C=C/C(=O)N[C@@H](C)C(=O)NCC(=O)N[C@@H](Cc1ccccc1)C(=O)O)C(C)C)C(N)=O (HELM PEPTIDE1{[C[C@H](NC(=O)/C=C/C(=O)[*:2])C(=O)NCC(=O)N[C@@H](Cc1ccccc1)C(=O)O].F.F.V.V.[am]}$$$$V2.0) | 38 | 37
18 | CC[C@H](C)[C@H](NC(=O)[C@H](Cc1ccccc1)NC(=O)/C=C/C(=O)N[C@@H](C)C(=O)NCC(=O)N[C@@H](Cc1ccccc1)C(=O)O)C(=O)N[C@@H](C)C(=O)N[C@H](C(N)=O)C(C)C (HELM PEPTIDE1{[C[C@H](NC(=O)/C=C/C(=O)[*:2])C(=O)NCC(=O)N[C@@H](Cc1ccccc1)C(=O)O].F.I.A.V.[am]}$$$$V2.0) | 40 | 29
19 | CC[C@H](C)[C@H](NC(=O)[C@H](Cc1ccccc1)NC(=O)/C=C/C(=O)N[C@@H](C)C(=O)NCC(=O)N[C@@H](Cc1ccccc1)C(=O)O)C(=O)N[C@@H](CC(C)C)C(=O)N[C@H](C(N)=O)C(C)C (HELM PEPTIDE1{[C[C@H](NC(=O)/C=C/C(=O)[*:2])C(=O)NCC(=O)N[C@@H](Cc1ccccc1)C(=O)O].F.I.L.V.[am]}$$$$V2.0) | 61 | 51
20 | CC[C@H](C)[C@H](NC(=O)[C@H](Cc1ccccc1)NC(=O)/C=C/C(=O)N[C@@H](C)C(=O)NCC(=O)N[C@@H](Cc1ccccc1)C(=O)O)C(=O)N[C@H](C(=O)N[C@H](C(N)=O)C(C)C)C(C)C (HELM PEPTIDE1{[C[C@H](NC(=O)/C=C/C(=O)[*:2])C(=O)NCC(=O)N[C@@H](Cc1ccccc1)C(=O)O].F.I.V.V.[am]}$$$$V2.0) | 43 | 45
21 | CC(C)C[C@H](NC(=O)[C@H](Cc1ccccc1)NC(=O)/C=C/C(=O)N[C@@H](C)C(=O)NCC(=O)N[C@@H](Cc1ccccc1)C(=O)O)C(=O)N[C@@H](C)C(=O)N[C@H](C(N)=O)C(C)C (HELM PEPTIDE1{[C[C@H](NC(=O)/C=C/C(=O)[*:2])C(=O)NCC(=O)N[C@@H](Cc1ccccc1)C(=O)O].F.L.A.V.[am]}$$$$V2.0) | 49 | 45
22 | CC(C)C[C@H](NC(=O)[C@H](Cc1ccccc1)NC(=O)/C=C/C(=O)N[C@@H](C)C(=O)NCC(=O)N[C@@H](Cc1ccccc1)C(=O)O)C(=O)N[C@@H](CC(C)C)C(=O)N[C@H](C(N)=O)C(C)C (HELM PEPTIDE1{[C[C@H](NC(=O)/C=C/C(=O)[*:2])C(=O)NCC(=O)N[C@@H](Cc1ccccc1)C(=O)O].F.L.L.V.[am]}$$$$V2.0) | 69 | 62
23 | CC(C)C[C@H](NC(=O)[C@H](Cc1ccccc1)NC(=O)/C=C/C(=O)N[C@@H](C)C(=O)NCC(=O)N[C@@H](Cc1ccccc1)C(=O)O)C(=O)N[C@H](C(=O)N[C@H](C(N)=O)C(C)C)C(C)C (HELM PEPTIDE1{[C[C@H](NC(=O)/C=C/C(=O)[*:2])C(=O)NCC(=O)N[C@@H](Cc1ccccc1)C(=O)O].F.L.V.V.[am]}$$$$V2.0) | 45 | 36
